The list is not random: actives were taken first. Their share in the collection is about 2.4%.
Jurkat NFkB inh = lowers PMA/ionomycin-induced NF-kB signal in Jurkat cells; PMA/ionomycin-induced NF-kB luciferase reporter, luminescence; 330,000 tested, 0.53% active; inhibition, % at 4 µM; in the data active = inhibition above about 50%
NR2E3 ag-1 = activates human photoreceptor nuclear receptor NR2E3. AID 2300. 320,000 tested, 0.12% active. Q9Y5X4. inhibition of corepressor binding, % at 4.78 µM. GST-NR2E3/biotin-RetCOR TR-FRET, 1536-well;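 active = percent inhibition above the cutoff of mean plus 3 SD of all tested compounds, set per screening campaign, cut at about 20% in these data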
Target sequence (Q9Y5X4 whole entry, looked up): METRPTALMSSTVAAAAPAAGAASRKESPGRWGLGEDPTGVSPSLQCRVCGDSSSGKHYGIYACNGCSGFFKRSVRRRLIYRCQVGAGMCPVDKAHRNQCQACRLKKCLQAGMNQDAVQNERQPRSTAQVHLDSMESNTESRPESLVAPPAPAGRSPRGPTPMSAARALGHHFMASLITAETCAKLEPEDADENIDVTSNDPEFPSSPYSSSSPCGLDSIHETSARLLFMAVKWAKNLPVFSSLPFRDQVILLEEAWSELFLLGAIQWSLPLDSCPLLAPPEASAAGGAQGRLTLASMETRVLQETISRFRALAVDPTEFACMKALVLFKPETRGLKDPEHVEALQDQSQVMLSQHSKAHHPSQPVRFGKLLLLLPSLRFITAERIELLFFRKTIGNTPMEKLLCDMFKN
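Material – GST-tagged NR2E3 plus biotinylated RetCOR corepressor · Quantity – NR2E3 fusion 1.35 nM · Times – 5 h incubation at 4 °C · Medium – pH 7.5 Tris-based buffer · Technique – TR-FRET, Eu(K)-anti-GST donor, streptavidin-D2 acceptor, ex 340, em 617/671 nm · Benchmarks – high control biotin, low control 0.6% DMSO · Format – 1536-well plates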
697 NFkB inh = inhibitors of the PMA/ionomycin-induced NF-kB reporter in 697 B cells. 330,000 tested, 0.33% active. 697 B-cell NF-kB luciferase reporter, 16 h. inhibition, % at 4 µM; in the data active = inhibition above about 35%
NR2E3 ag-2 = agonists of human NR2E3 nuclear receptor | 360,000 tested, 0.35% active | Q9Y5X4 | AID 602229 | CHO-S Gal4-NCOR/VP16-NR2E3 two-hybrid, luciferase | inhibition of corepressor binding, % at 3.98 µM;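 active = inhibition above the mean of all tested compounds plus 3 SD, cut at about 70% in these data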;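 note: higher means lower luciferase signal from less NR2E3 corepressor binding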
MPTP inh = blocks calcium-induced mitochondrial swelling | 360,000 tested, 1.4% active | isolated mouse mitochondria, Ca2+ swelling absorbance, 30 min | inhibition, % at 10 µM;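 active = inhibition of 50% or more, scaled per plate between neutral and stimulator controls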
aDG glyco up = increases alpha dystroglycan glycosylation; Pro5-aDG cells, alpha-DG glycosylation AlphaScreen (IIH6); 0% Pro5, 100% B10-LARGE cell signal; activation, % at 10 µM; 360,000 tested, 0.22% active;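 active = activation of at least 8% versus controls, or a plate z-score of at least 8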;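 note: Pro5 are CHO cells carrying HIG-tagged alpha-DG that lacks glycosylation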
Rh123 counter = Rhodamine 123 counter-screen of mitochondrial pore hits | shares compounds with MPTP inh | isolated mitochondria, membrane potential, Rhodamine 123 fluorescence | 5,000 tested, 78% active | AID 624504 | inhibition, % at 10 µM; in the data active = inhibition above about 22%
MPTP swell DR = dose response confirmation of mitochondrial permeability transition pore inhibitors. IC50, µM. shares compounds with MPTP inh. isolated mitochondria swelling, absorbance. 780 tested, 58% active; in the data active = IC50 below about 20 µM
MPTP counter DR = counter-screen for mitochondrial permeability transition pore inhibitors, dose response | isolated mitochondria counterscreen, fluorescence read-out | IC50, µM | 780 tested, 49% active | shares compounds with MPTP inh; in the data active = IC50 below about 80 µM
A number is an active result.

How did CN(Cc1ccccc1)c1nc(N)nc(Cl)c1C=O do in these assays?
Jurkat NFkB inh: inactive; NR2E3 ag-1: inactive; 697 NFkB inh: inactive; NR2E3 ag-2: inactive; MPTP inh: inactive; aDG glyco up: inactive

Results for CCN1CCN(c2ccc(S(=O)(=O)N3CCCCC3)cc2N)CC1 ?
Jurkat NFkB inh: inactive; NR2E3 ag-1: inactive; 697 NFkB inh: inactive; NR2E3 ag-2: inactive; MPTP inh: inactive; aDG glyco up: inactive

What do the screens show for `NC(=O)CSc1nc(N)c2c3c(sc2n1)CCCCC3`?
Jurkat NFkB inh: inactive; NR2E3 ag-1: inactive; 697 NFkB inh: inactive; NR2E3 ag-2: inactive; MPTP inh: inactive; aDG glyco up: inactive

How did Cc1cccc(NC(=O)C(=O)NCc2ccc3c(c2)OCO3)c1C do in these assays?
Jurkat NFkB inh: inactive; NR2E3 ag-1: inactive; 697 NFkB inh: inactive; NR2E3 ag-2: inactive; MPTP inh: inactive; aDG glyco up: inactive

How did CC(C)n1ncc2c(C(=O)N3CCN(S(=O)(=O)c4cccc(F)c4)CC3)cc(C3CC3)nc21 do in these assays?
NR2E3 ag-2: inactive; MPTP inh: inactive; aDG glyco up: inactive

Results for O=C(Nc1cccc(S(=O)(=O)Nc2ccccc2Cl)c1)c1ccc(Cl)nc1 ?
Jurkat NFkB inh: inactive; NR2E3 ag-1: inactive; 697 NFkB inh: inactive; NR2E3 ag-2: inactive; MPTP inh: 61.6; aDG glyco up: inactive; Rh123 counter: 55.5

Results for CN1CC2=Cc3ccccc3OC23Oc2ccccc2C=C3C1 ?
Jurkat NFkB inh: inactive; NR2E3 ag-1: inactive; 697 NFkB inh: inactive; NR2E3 ag-2: inactive; MPTP inh: 65; aDG glyco up: inactive; Rh123 counter: inactive; MPTP swell DR: inactive; MPTP counter DR: inactive

Results for [O-]/C(=C(\C(=S)Nc1ccc(SC(F)F)cc1)[n+]1cccc(CO)c1)c1ccc(Cl)s1 ?
Jurkat NFkB inh: inactive; NR2E3 ag-1: inactive; 697 NFkB inh: inactive; NR2E3 ag-2: inactive; MPTP inh: 101; aDG glyco up: inactive; Rh123 counter: 85

What do the screens show for `Cc1cc(NC(=O)Nc2cccc(C(F)(F)F)c2)no1`?
Jurkat NFkB inh: inactive; NR2E3 ag-1: inactive; 697 NFkB inh: inactive; NR2E3 ag-2: inactive; MPTP inh: 76; aDG glyco up: inactive; Rh123 counter: 71

How did O=C(Nc1ccc(Cl)c(Cl)c1)Nc1ccccc1NS(=O)(=O)c1cccs1 do in these assays?
Jurkat NFkB inh: inactive; NR2E3 ag-1: inactive; 697 NFkB inh: inactive; NR2E3 ag-2: inactive; MPTP inh: 87; aDG glyco up: inactive; Rh123 counter: 92

What do the screens show for `O=C(Cc1ccc(Cl)cc1)Nc1cccc(S(=O)(=O)Nc2ccccc2F)c1`?
Jurkat NFkB inh: inactive; NR2E3 ag-1: inactive; 697 NFkB inh: inactive; NR2E3 ag-2: inactive; MPTP inh: 60.0; aDG glyco up: inactive; Rh123 counter: 64.4

How did O=C(NCc1ccco1)C1CC(c2ccccc2C(F)(F)F)=NO1 (stereo unspecified) do in these assays?
Jurkat NFkB inh: inactive; NR2E3 ag-1: inactive; 697 NFkB inh: inactive; NR2E3 ag-2: inactive; MPTP inh: inactive; aDG glyco up: inactive

How did CCCCN(C(=O)c1ccc(N(C)S(=O)(=O)c2ccc(C)cc2)cc1)c1c(N)n(CCCC)c(=O)[nH]c1=O do in these assays?
Jurkat NFkB inh: inactive; NR2E3 ag-1: inactive; 697 NFkB inh: inactive; NR2E3 ag-2: inactive; MPTP inh: inactive; aDG glyco up: inactive

Results for Cc1cccc(Nc2nc(N3CCN(C)CC3)nc(N)c2[N+](=O)[O-])c1 ?
Jurkat NFkB inh: inactive; NR2E3 ag-1: inactive; 697 NFkB inh: inactive; NR2E3 ag-2: inactive; MPTP inh: 69.2; aDG glyco up: inactive; Rh123 counter: inactive; MPTP swell DR: inactive; MPTP counter DR: inactive

What do the screens show for `CC(=O)Oc1ccc2nc(-c3ccco3)oc(=O)c2c1`?
Jurkat NFkB inh: inactive; NR2E3 ag-1: inactive; 697 NFkB inh: inactive; NR2E3 ag-2: inactive; MPTP inh: inactive; aDG glyco up: inactive

How did CCCCNC(=S)Nc1ccc(Cl)cc1 do in these assays?
Jurkat NFkB inh: inactive; NR2E3 ag-1: inactive; 697 NFkB inh: inactive; NR2E3 ag-2: inactive; MPTP inh: 83; aDG glyco up: inactive; Rh123 counter: 81

How did COc1cc(OC)cc(C(=O)Nc2cccc3cccnc23)c1 do in these assays?
Jurkat NFkB inh: inactive; NR2E3 ag-1: inactive; 697 NFkB inh: inactive; NR2E3 ag-2: inactive; MPTP inh: inactive; aDG glyco up: inactive

How did COc1ccc(OC)c(-c2c(C#N)c(N)nc3c2c(=O)nc2sccn23)c1 do in these assays?
Jurkat NFkB inh: inactive; NR2E3 ag-1: inactive; 697 NFkB inh: inactive; NR2E3 ag-2: inactive; MPTP inh: inactive; aDG glyco up: inactive

How did CCCCCc1ccc(OCCOCCn2c[n+](C)c3ccccc32)c(CCCCC)c1 do in these assays?
NR2E3 ag-2: inactive; MPTP inh: inactive; aDG glyco up: inactive

Results for O=C(CCN1C(=O)/C(=C\c2cccc(Br)c2)SC1=S)NCCCN1CCOCC1 ?
Jurkat NFkB inh: inactive; NR2E3 ag-1: inactive; 697 NFkB inh: inactive; NR2E3 ag-2: inactive; MPTP inh: 65; aDG glyco up: inactive; Rh123 counter: inactive; MPTP swell DR: 17; MPTP counter DR: 17

How did CCOc1cc(C(=O)OCC(=O)Nc2ccc(SC(F)F)cc2)cc(OCC)c1OCC do in these assays?
Jurkat NFkB inh: inactive; NR2E3 ag-1: inactive; 697 NFkB inh: inactive; NR2E3 ag-2: inactive; MPTP inh: 50.1; aDG glyco up: inactive; Rh123 counter: 61.1

How did CCCn1c(=S)[nH]c2cc(C(=O)N3CCc4ccccc43)ccc2c1=O do in these assays?
Jurkat NFkB inh: inactive; NR2E3 ag-1: inactive; 697 NFkB inh: inactive; NR2E3 ag-2: inactive; MPTP inh: 60; aDG glyco up: inactive; Rh123 counter: 48

What do the screens show for `COc1ccc(CN2C(=O)CS/C2=N/N=C/c2ccccc2)cc1`?
Jurkat NFkB inh: inactive; NR2E3 ag-1: inactive; 697 NFkB inh: inactive; NR2E3 ag-2: inactive; MPTP inh: 67; aDG glyco up: inactive; Rh123 counter: 65

What do the screens show for `Cc1ccc(CN=Cc2[nH]c3ccc(Br)c(Cl)c3c2O)cc1`?
Jurkat NFkB inh: inactive; NR2E3 ag-1: inactive; 697 NFkB inh: inactive; NR2E3 ag-2: inactive; MPTP inh: 69.1; aDG glyco up: 3.9; Rh123 counter: inactive

What do the screens show for `CC(C)c1ccc2c(c1)CC[C@H]1[C@](C)(CN)CCC[C@]21C`?
NR2E3 ag-2: inactive; MPTP inh: 88.4; aDG glyco up: inactive; Rh123 counter: inactive; MPTP swell DR: inactive; MPTP counter DR: inactive

Results for O=C(O)C(c1ccccc1)N1C(=O)/C(=C/c2cccs2)SC1=S (stereo unspecified) ?
Jurkat NFkB inh: inactive; NR2E3 ag-1: inactive; 697 NFkB inh: inactive; NR2E3 ag-2: inactive; MPTP inh: inactive; aDG glyco up: inactive

Results for CCn1c(=S)[nH]c2c(c1=O)C(C)(C)Cc1ccccc1-2 ?
NR2E3 ag-2: inactive; MPTP inh: inactive; aDG glyco up: inactive
